Assay results published in ChEMBL document CHEMBL5260840 (J Med Chem, 2019).

Experiments:
[1] = target: T1, von Hippel-Lindau disease tumor suppressor/Bromodomain-containing protein 7 (Homo sapiens) (UniProt Q9NPI1+P40337); experiment: PROTAC activity at VHL/BRD7 in human HeLa cells assessed as remaining BRD7 protein level at 1 uM incubated for 4 hrs by Western blot analysis relative to control; format: cell-based
[2] = target: T2, von Hippel-Lindau disease tumor suppressor/Bromodomain-containing protein 9 (Homo sapiens) (UniProt Q9H8M2+P40337); experiment: PROTAC activity at VHL/BRD9 in human Ri-1 cells assessed as remaining BRD9 protein level at 1 uM incubated for 2 hrs by Western blot analysis relative to control; format: cell-based
T2 sequence (P40337 whole entry, looked up): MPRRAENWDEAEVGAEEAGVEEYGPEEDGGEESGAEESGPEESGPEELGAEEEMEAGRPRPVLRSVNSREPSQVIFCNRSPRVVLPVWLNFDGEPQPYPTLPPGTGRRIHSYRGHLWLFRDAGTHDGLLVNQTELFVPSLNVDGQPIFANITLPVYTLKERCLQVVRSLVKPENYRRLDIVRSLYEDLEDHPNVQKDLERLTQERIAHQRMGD
T2 sequence (Q9H8M2 whole entry, looked up): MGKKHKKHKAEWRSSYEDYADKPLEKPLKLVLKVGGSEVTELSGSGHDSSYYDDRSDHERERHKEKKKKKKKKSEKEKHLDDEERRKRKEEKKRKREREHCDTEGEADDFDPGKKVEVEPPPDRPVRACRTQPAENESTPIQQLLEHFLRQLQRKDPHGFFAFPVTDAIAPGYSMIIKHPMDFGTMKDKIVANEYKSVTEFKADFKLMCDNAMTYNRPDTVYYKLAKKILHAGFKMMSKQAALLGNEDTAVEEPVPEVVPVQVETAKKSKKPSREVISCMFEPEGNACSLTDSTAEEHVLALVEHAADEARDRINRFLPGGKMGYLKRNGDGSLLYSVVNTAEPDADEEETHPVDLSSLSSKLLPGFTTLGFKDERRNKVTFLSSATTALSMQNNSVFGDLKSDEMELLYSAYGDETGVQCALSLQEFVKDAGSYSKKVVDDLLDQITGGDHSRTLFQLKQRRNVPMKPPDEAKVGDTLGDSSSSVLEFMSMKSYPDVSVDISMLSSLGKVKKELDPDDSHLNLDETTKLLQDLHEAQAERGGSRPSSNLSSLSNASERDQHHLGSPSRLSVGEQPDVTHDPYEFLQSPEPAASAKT
Summary of the method: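 Ri-1 cells exposed to compound for the stated time before harvest; BRD9, BRD7 and β-actin measured by Western blot, band intensities quantified and set against DMSO-treated control.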

[3] = target: T1, von Hippel-Lindau disease tumor suppressor/Bromodomain-containing protein 7 (Homo sapiens); experiment: PROTAC activity at VHL/BRD7 in human Ri-1 cells assessed as remaining BRD7 protein level at 1 uM incubated for 2 hrs by Western blot analysis relative to control; format: cell-based
[4] = target: T3, Protein cereblon/Bromodomain-containing protein 7 (Homo sapiens) (UniProt Q9NPI1+Q96SW2); experiment: PROTAC activity at CRBN/BRD7 in human HeLa cells assessed as remaining BRD7 protein level at 1 uM incubated for 16 hrs by Western blot analysis relative to control; format: cell-based
T3 sequence (Q96SW2 whole entry, looked up): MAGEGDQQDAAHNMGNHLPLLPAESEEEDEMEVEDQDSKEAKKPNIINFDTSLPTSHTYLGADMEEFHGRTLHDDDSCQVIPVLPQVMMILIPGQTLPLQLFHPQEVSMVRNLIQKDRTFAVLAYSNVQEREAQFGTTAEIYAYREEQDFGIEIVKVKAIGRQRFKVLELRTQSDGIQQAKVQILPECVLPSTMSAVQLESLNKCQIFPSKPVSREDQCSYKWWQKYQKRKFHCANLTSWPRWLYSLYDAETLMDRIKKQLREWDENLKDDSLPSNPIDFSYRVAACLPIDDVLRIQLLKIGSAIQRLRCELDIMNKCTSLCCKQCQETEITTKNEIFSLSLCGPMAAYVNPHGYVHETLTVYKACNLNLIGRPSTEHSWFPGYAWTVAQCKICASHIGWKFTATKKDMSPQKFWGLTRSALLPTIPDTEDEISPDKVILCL
T3 sequence (Q9NPI1 whole entry, looked up): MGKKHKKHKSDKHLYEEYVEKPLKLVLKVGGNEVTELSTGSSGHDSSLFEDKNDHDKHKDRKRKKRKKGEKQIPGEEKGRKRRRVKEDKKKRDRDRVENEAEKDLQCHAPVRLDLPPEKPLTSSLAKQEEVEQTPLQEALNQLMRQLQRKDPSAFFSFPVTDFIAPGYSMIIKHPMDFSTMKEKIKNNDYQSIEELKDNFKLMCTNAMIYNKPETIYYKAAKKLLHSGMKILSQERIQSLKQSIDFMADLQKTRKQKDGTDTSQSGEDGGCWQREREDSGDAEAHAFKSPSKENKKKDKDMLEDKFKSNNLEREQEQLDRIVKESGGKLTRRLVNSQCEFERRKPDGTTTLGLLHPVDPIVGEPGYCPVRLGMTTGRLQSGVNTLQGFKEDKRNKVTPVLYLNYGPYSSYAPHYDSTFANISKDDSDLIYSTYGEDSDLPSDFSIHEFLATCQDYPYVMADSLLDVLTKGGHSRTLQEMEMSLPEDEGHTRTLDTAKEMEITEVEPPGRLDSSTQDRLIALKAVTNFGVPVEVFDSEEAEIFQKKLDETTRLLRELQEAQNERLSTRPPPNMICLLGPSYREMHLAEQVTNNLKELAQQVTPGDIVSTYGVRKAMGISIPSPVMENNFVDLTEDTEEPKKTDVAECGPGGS
Summary of the method: (§1)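 HeLa cells given 1 µM compound for 16 h before harvest. BRD9, BRD7 and β-actin detected by Western blot; band intensities quantified.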

[5] = target: T4, Protein cereblon/Bromodomain-containing protein 9 (Homo sapiens) (UniProt Q9H8M2+Q96SW2); experiment: PROTAC activity at CRBN/BRD9 in human HeLa cells assessed as remaining BRD9 protein level at 1 uM incubated for 4 hrs by Western blot analysis relative to control; format: cell-based
T4 sequence (Q96SW2 whole entry, looked up): as the sequence (Q96SW2 whole entry, looked up) above
T4 sequence (Q9H8M2 whole entry, looked up): as the sequence (Q9H8M2 whole entry, looked up) above
Summary of the method: (§2)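 Cells given 1 µM compound before harvest: HeLa 4 h, RI-1 2 h and 8 h. BRD9, BRD7 and β-actin detected by Western blot; band intensities quantified.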

[6] = target: T4, Protein cereblon/Bromodomain-containing protein 9 (Homo sapiens); experiment: PROTAC activity at CRBN/BRD9 in human HeLa cells assessed as remaining BRD9 protein level at 1 uM incubated for 16 hrs by Western blot analysis relative to control; format: cell-based; summary of the method: as §1
[7] = target: T3, Protein cereblon/Bromodomain-containing protein 7 (Homo sapiens); experiment: PROTAC activity at CRBN/BRD7 in human HeLa cells assessed as remaining BRD7 protein level at 1 uM incubated for 4 hrs by Western blot analysis relative to control; format: cell-based; summary of the method: as §2
[8] = target: T1, von Hippel-Lindau disease tumor suppressor/Bromodomain-containing protein 7 (Homo sapiens); experiment: PROTAC activity at VHL/BRD7 in human HeLa cells assessed as remaining BRD7 protein level at 1 uM incubated for 16 hrs by Western blot analysis relative to control; format: cell-based
[9] = target: T2, von Hippel-Lindau disease tumor suppressor/Bromodomain-containing protein 9 (Homo sapiens); experiment: PROTAC activity at VHL/BRD9 in human HeLa cells assessed as remaining BRD9 protein level at 1 uM incubated for 16 hrs by Western blot analysis relative to control; format: cell-based
Summary of the method: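 HeLa cells treated with compound for the stated time before harvest; BRD9, BRD7 and β-actin detected by Western blot with β-actin loading control; band intensities quantified.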

EOL1 = experiment: Antiproliferative activity against human EOL1 cells assessed as inhibition of cell growth incubated for 7 days by CellTiterGlo assay; format: functional, cell-based; conditions: EOL1, 168 h
A204 = experiment: Antiproliferative activity against human A204 cells assessed as inhibition of cell growth incubated for 7 days by CellTiterGlo assay; format: functional, cell-based; conditions: A204, 168 h

T1 sequence (P40337 whole entry, looked up): as the sequence (P40337 whole entry, looked up) above
T1 sequence (Q9NPI1 whole entry, looked up): as the sequence (Q9NPI1 whole entry, looked up) above

SMILES | Activity [1] | Activity [2] | Activity [3] | other results
COc1cc(-c2cn(C)c(=O)c3cnccc23)cc(OC)c1CN1CCN(CCOCCOCCOCCOCC(=O)NCCNc2cccc3c2C(=O)N(C2CCC(=O)NC2=O)C3=O)CC1 (stereo not given) | – | – | – | Activity [4]: 94%; Activity [5]: 19%; Activity [6]: 11%; Activity [7]: 106%
COc1cc(-c2cn(C)c(=O)c3cnccc23)cc(OC)c1CN1CCN(CCOCCOCCOCC(=O)N[C@H](C(=O)N2C[C@H](O)C[C@H]2C(=O)NCc2ccc(-c3scnc3C)cc2)C(C)(C)C)CC1 | 107% | – | – | Activity [8]: 106%; Activity [9]: 95%
COc1cc(-c2cn(C)c(=O)c3cnccc23)cc(OC)c1CN1CCN(C(=O)COCCOCCOCN[C@H](C(=O)N2C[C@H](O)C[C@H]2C(=O)NCc2ccc(-c3scnc3C)cc2)C(C)(C)C)CC1 | – | – | – | Activity [8]: 113%; Activity [9]: 73%
COc1cc(-c2cn(C)c(=O)c3cnccc23)cc(OC)c1CN1CCN(CCOCCOCCOc2cc(-c3scnc3C)ccc2CNC(=O)[C@@H]2C[C@@H](O)CN2C(=O)[C@@H](NC(C)=O)C(C)(C)C)CC1 | 95% | – | – | Activity [8]: 107%; Activity [9]: 156%
COc1cc(-c2cn(C)c(=O)c3cnccc23)cc(OC)c1CN1CC(NC(=O)COCCOc2cc(-c3scnc3C)ccc2CNC(=O)[C@@H]2C[C@@H](O)CN2C(=O)[C@@H](NC(=O)C2(F)CC2)C(C)(C)C)C1 | 29% | 109% | 125% | –
COc1cccc2c1C(=O)c1c(O)c3c(c(O)c1C2=O)C[C@@](O)(C(=O)CO)C[C@@H]3O[C@H]1C[C@H](N)[C@H](O)[C@H](C)O1 [DOXORUBICIN] | – | – | – | IC50 (EOL1): 1.27 nM; IC50 (A204): 6.48 nM
COc1cc(-c2cn(C)c(=O)c3cnccc23)cc(OC)c1CN(C)C | 90% | – | – | IC50 (EOL1): 89.3 nM; IC50 (A204): 372 nM
COc1cc(-c2cn(C)c(=O)c3cnccc23)cc(OC)c1CN1CCN(CCOCCOCCOCCOCCOCC(=O)N[C@H](C(=O)N2C[C@H](O)C[C@H]2C(=O)NCc2ccc(-c3scnc3C)cc2)C(C)(C)C)CC1 | 104% | – | – | Activity [8]: 54%; Activity [9]: 112%
COc1cc(-c2cn(C)c(=O)c3cnccc23)cc(OC)c1CN1CC(NC(=O)COCCOCCOc2cc(-c3scnc3C)ccc2CNC(=O)[C@@H]2C[C@@H](O)CN2C(=O)[C@@H](NC(=O)C2(F)CC2)C(C)(C)C)C1 | 53% | 95% | 92% | –
COc1cc(-c2cn(C)c(=O)c3cnccc23)cc(OC)c1CN1CC(NC(=O)COCCOCCOCCOc2cc(-c3scnc3C)ccc2CNC(=O)[C@@H]2C[C@@H](O)CN2C(=O)[C@@H](NC(=O)C2(F)CC2)C(C)(C)C)C1 | 103% | 89% | 98% | –
COc1cc(-c2cn(C)c(=O)c3cnccc23)cc(OC)c1CN1CCN(CCOCCOCCOCCOCCOc2cc(-c3scnc3C)ccc2CNC(=O)[C@@H]2C[C@@H](O)CN2C(=O)[C@@H](NC(C)=O)C(C)(C)C)CC1 | 109% | – | – | Activity [8]: 98%; Activity [9]: 114%
COc1cc(-c2cn(C)c(=O)c3cnccc23)cc(OC)c1CN(C)CC(=O)NCCOCCOCCNc1cccc2c1C(=O)N(C1CCC(=O)NC1=O)C2=O (stereo not given) | – | – | – | IC50 (EOL1): 4.87 nM; IC50 (A204): 89.8 nM
COc1cc(-c2cn(C)c(=O)c3cnccc23)cc(OC)c1CN1CCN(CCCCCOCCOCC(=O)N[C@H](C(=O)N2C[C@H](O)C[C@H]2C(=O)NCc2ccc(-c3scnc3C)cc2)C(C)(C)C)CC1 | 106% | – | – | Activity [8]: 80%; Activity [9]: 61%
COc1cc(-c2cn(C)c(=O)c3cnccc23)cc(OC)c1CN1CCN(CCOCCOCCOCCOCCOc2cc(-c3scnc3C)ccc2CNC(=O)[C@@H]2C[C@@H](O)CN2C(=O)[C@@H](NC(=O)C2(C#N)CC2)C(C)(C)C)CC1 | 89% | – | – | Activity [8]: 124%; Activity [9]: 98%
COc1cc(-c2cn(C)c(=O)c3cnccc23)cc(OC)c1CN1CC(NC(=O)CCCCOCCOc2cc(-c3scnc3C)ccc2CNC(=O)[C@@H]2C[C@@H](O)CN2C(=O)[C@@H](NC(=O)C2(F)CC2)C(C)(C)C)C1 | 31% | 92% | 106% | –
COc1cc(-c2cn(C)c(=O)c3cnccc23)c(OC)cc1CN(C)C | – | – | – | IC50 (EOL1): 339 nM; IC50 (A204): 3550 nM

More lines, main results first:

Activity [1] | Activity [2] | Activity [3] | SMILES | other results
182% | 105% | 125% | COc1cc(-c2cn(C)c(=O)c3cnccc23)cc(OC)c1CN1CCN(CCOCCOCCOCCOc2cc(-c3scnc3C)ccc2CNC(=O)[C@@H]2C[C@@H](O)CN2C(=O)[C@@H](NC(=O)C2(F)CC2)C(C)(C)C)CC1 | –
250% | 94% | 97% | COc1cc(-c2cn(C)c(=O)c3cnccc23)c(OC)cc1CN1CC(NC(=O)CCCCOCCOc2cc(-c3scnc3C)ccc2CNC(=O)[C@@H]2C[C@@H](O)CN2C(=O)[C@@H](NC(=O)C2(F)CC2)C(C)(C)C)C1 | –
54% | 110% | 131% | COc1cc(-c2cn(C)c(=O)c3cnccc23)c(OC)cc1CN1CC(NC(=O)CCCCOc2cc(-c3scnc3C)ccc2CNC(=O)[C@@H]2C[C@@H](O)CN2C(=O)[C@@H](NC(=O)C2(F)CC2)C(C)(C)C)C1 | –
3% | 94% | 98% | COc1cc(-c2cn(C)c(=O)c3cnccc23)c(OC)cc1CN1CCN(CCOCCOc2cc(-c3scnc3C)ccc2CNC(=O)[C@@H]2C[C@@H](O)CN2C(=O)[C@@H](NC(=O)C2(F)CC2)C(C)(C)C)CC1 | –
110% | – | – | COc1cc(-c2cn(C)c(=O)c3cnccc23)cc(OC)c1CN1CCN(CCOCCOCCOCCOCCOc2cc(-c3scnc3C)ccc2CNC(=O)[C@@H]2C[C@@H](O)CN2C(=O)[C@@H](NC(=O)C2(F)CC2)C(C)(C)C)CC1 | Activity [8]: 163%; Activity [9]: 97%
158% | 99% | 112% | COc1cc(-c2cn(C)c(=O)c3cnccc23)c(OC)cc1CN1CC(NC(=O)COCCOc2cc(-c3scnc3C)ccc2CNC(=O)[C@@H]2C[C@@H](O)CN2C(=O)[C@@H](NC(=O)C2(F)CC2)C(C)(C)C)C1 | –
88% | – | – | COc1cc(-c2cn(C)c(=O)c3cnccc23)cc(OC)c1CN1CCN(CCOCCOCCOc2cc(-c3scnc3C)ccc2CNC(=O)[C@@H]2C[C@@H](O)CN2C(=O)[C@@H](NC(=O)C2(C#N)CC2)C(C)(C)C)CC1 | Activity [8]: 187%; Activity [9]: 63%
126% | 125% | 149% | COc1cc(-c2cn(C)c(=O)c3cnccc23)c(OC)cc1CN1CCN(CCOCCOCCOc2cc(-c3scnc3C)ccc2CNC(=O)[C@@H]2C[C@@H](O)CN2C(=O)[C@@H](NC(=O)C2(F)CC2)C(C)(C)C)CC1 | –
206% | 127% | 134% | COc1cc(-c2cn(C)c(=O)c3cnccc23)c(OC)cc1CN1CCN(CCOCCOCCOCCOc2cc(-c3scnc3C)ccc2CNC(=O)[C@@H]2C[C@@H](O)CN2C(=O)[C@@H](NC(=O)C2(F)CC2)C(C)(C)C)CC1 | –
138% | 95% | 85% | COc1cc(-c2cn(C)c(=O)c3cnccc23)c(OC)cc1CN1CC(NC(=O)COCCOCCOCCOc2cc(-c3scnc3C)ccc2CNC(=O)[C@@H]2C[C@@H](O)CN2C(=O)[C@@H](NC(=O)C2(F)CC2)C(C)(C)C)C1 | –
25% | 68% | 70% | COc1cc(-c2cn(C)c(=O)c3cnccc23)cc(OC)c1CN1CC(NC(=O)CCCCOc2cc(-c3scnc3C)ccc2CNC(=O)[C@@H]2C[C@@H](O)CN2C(=O)[C@@H](NC(=O)C2(F)CC2)C(C)(C)C)C1 | –
280% | 103% | 120% | COc1cc(-c2cn(C)c(=O)c3cnccc23)c(OC)cc1CN1CC(NC(=O)COCCOCCOc2cc(-c3scnc3C)ccc2CNC(=O)[C@@H]2C[C@@H](O)CN2C(=O)[C@@H](NC(=O)C2(F)CC2)C(C)(C)C)C1 | –
336% | 89% | 102% | COc1cc(-c2cn(C)c(=O)c3cnccc23)c(OC)cc1CN1CCN(CCCCCOCCOc2cc(-c3scnc3C)ccc2CNC(=O)[C@@H]2C[C@@H](O)CN2C(=O)[C@@H](NC(=O)C2(F)CC2)C(C)(C)C)CC1 | –
98% | 69% | 83% | COc1cc(-c2cn(C)c(=O)c3cnccc23)cc(OC)c1CN1CCN(CCCCCOCCOc2cc(-c3scnc3C)ccc2CNC(=O)[C@@H]2C[C@@H](O)CN2C(=O)[C@@H](NC(=O)C2(F)CC2)C(C)(C)C)CC1 | –
151% | 65% | 65% | COc1cc(-c2cn(C)c(=O)c3cnccc23)c(OC)cc1CN1CCN(CCCCCOc2cc(-c3scnc3C)ccc2CNC(=O)[C@@H]2C[C@@H](O)CN2C(=O)[C@@H](NC(=O)C2(F)CC2)C(C)(C)C)CC1 | –
